In data set [1] the test system is Felis catus. In words: Dose estimated to produce 25 mm Hg fall in mean systemic blood pressure of anesthetized cat at 10 min after administration. It counts as functional.
The test system of data set [2] is Rattus norvegicus. The data set is described as follows: Difference in systolic blood pressure of SH rats observed prior to the first application and 2 hr after the fifth application at the oral dose of 5 mg/kg was expressed as Delta BP. It counts as functional, Artery. A digest of the protocol: (§1)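 Male spontaneously hypertensive rats (Wistar–Okamoto, 250–300 g, 12–16 weeks), conscious. Dosed orally once daily for 5 days in 0.9% NaCl or 0.5% carboxymethylcellulose (10 mL/kg); vehicle control group. Rats warmed at 37–38 °C for 10 min, then systolic pressure taken by tail-cuff (piezoelectric pulse detection). ΔBP = pre-first-dose minus 2 h after fifth dose; mean ± SEM, six animals.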

In data set [3] the test system is Rattus norvegicus. In words: Difference in systolic blood pressure of SH rats observed prior to the first application and 2 hr after the fifth application at the oral dose of 25 mg/kg was expressed as Delta BP. Format: functional, Artery. A digest of the protocol:
as §1

In data set [4] the test system is Felis catus. In words: Blood pressure lowering activity in anesthetized cats after intravenous administration of […] of compound. It counts as functional.
A short description of data set [5]: Compound was tested for toxicity in mice after intraperitoneal administration. It counts as organism-based. The following applies: mouse, in vivo, ip. Put shortly:
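Mice (18–22 g), either sex. Compound dissolved in distilled water or suspended in 0.5% (carboxymethyl)cellulose and given ip at 10, 30, 100, 300 and 1000 mg/kg, 1 mL/100 g body weight. Animals observed for 48 h; approximate LD50 calculated by the Campbell and Richter method.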

In data set [6] the test system is Rattus norvegicus. In words: Delta BP refers to difference in systolic blood pressure of SH rats observed prior to the first application and 2 hr after the fifth application at the oral dose of 3 mg/kg. It counts as functional, Artery. A digest of the protocol: as §1
The subject of data set [7] is Rattus norvegicus. In words: Difference in systolic blood pressure of SH rats observed prior to the first application and 2 hr after the fifth application at the oral dose of 10 mg/kg was expressed as Delta BP. Format: functional, Artery. Put shortly: as §1

The source of these data is ChEMBL document CHEMBL1122780, “Trequinsin, a potent new antihypertensive vasodilator in the series of 2-(arylimino)-3-alkyl-9,10-dimethoxy-3,4,6,7-tetrahydro-2H-py rim ido [6,1-a]isoquinolin-4-ones” (J Med Chem, 1984).

For `CCc1cccc(C(C)C)c1Nc1cc2n(c(=O)n1)CCc1cc(OC)c(OC)cc1-2.Cl`, the ED25 in the data set on Felis catus [1] is 3 mg/kg. In the data set with Rattus norvegicus [2], `COc1cc2c(cc1OC)-c1cc(=Nc3c(C)cccc3C(C)C)n(C)c(=O)n1CC2.Cl` displayed a Delta blood pressure of 0 mmHg. The ED25 with Felis catus [1] is 1 mg/kg. In the case of `COc1cc2c(cc1OC)-c1cc(Nc3ccccc3Cl)nc(=O)n1CC2.Cl`, the ED25 in the data set with Felis catus [1] was 1.4 mg/kg. The molecule also registered a Delta blood pressure with Rattus norvegicus [3] of 0 mmHg.

`COc1cc2c(cc1OC)-c1cc(=Nc3ccc(C)cc3C)n(C)c(=O)n1CC2.Cl`: the ED25 in the data set with Felis catus [1] was 10 mg/kg. On to `COc1cc2c(cc1OC)-c1cc(Nc3c(C)cccc3C(C)(C)C)nc(=O)n1CC2.Cl`, for which the ED25 with Felis catus [1] is 1.8 mg/kg. In addition, the Delta blood pressure in the data set with Rattus norvegicus [3] is 0 mmHg. Turning to `CCn1c(=Nc2c(C)cc(C)cc2C)cc2n(c1=O)CCc1cc(OC)c(OC)cc1-2.Cl`, the ED25 in the data set on Felis catus [4] is 0.025 mg/kg; in the data set on Felis catus [1], 0.1 mg/kg. The molecule also showed a Delta blood pressure in the data set with Rattus norvegicus [2] of -20 mmHg. Also, the 50% lethal dose (LD50) (usually the dose at which mortality reaches 50%) in data set [5] is 65 mg/kg. As for `CCc1cccc(C(C)CC)c1N=c1cc2n(c(=O)n1C)CCc1cc(OC)c(OC)cc1-2.Cl` (centres undefined), the ED25 in the data set on Felis catus [1] is 3.5 mg/kg. Also, the Delta blood pressure in the data set on Rattus norvegicus [3] is listed as -20 mmHg. Take `COc1cc2c(cc1OC)-c1cc(N(C)c3c(C)cc(C)cc3C)nc(=O)n1CC2.Cl`: the ED25 with Felis catus [4] and in the data set on Felis catus [1] was 0.03 mg/kg throughout. This molecule returned a Delta blood pressure in the data set with Rattus norvegicus [2] of -45 mmHg. The LD50 in data set [5] came out at 27 mg/kg. In the case of `COc1cc(Nc2cc3n(c(=O)n2)CCc2cc(OC)c(OC)cc2-3)cc(OC)c1.Cl`, the ED25 with Felis catus [1] was 3.4 mg/kg.

Regarding `COc1cc2c(cc1OC)-c1cc(Nc3cc(OC)c(OC)c(OC)c3)nc(=O)n1CC2.Cl`, in the data set with Felis catus [1], the ED25 was 0.8 mg/kg.

Consider `COc1cc2c(cc1OC)-c1cc(Nc3c(Cl)cc(Cl)cc3Cl)nc(=O)n1CC2.Cl`, for which the ED25 in the data set with Felis catus [1] was 0.5 mg/kg.

In the case of `COc1cc2c(cc1OC)-c1cc(Nc3ccc(C)c(Cl)c3Cl)nc(=O)n1CC2.Cl`, the ED25 in the data set on Felis catus [1] is 5 mg/kg. In addition, the Delta blood pressure in the data set with Rattus norvegicus [3] was -19 mmHg. In the case of `COc1cc2c(cc1OC)-c1cc(Nc3c(C)cc(C)cc3C)nc(=O)n1CC2.Cl`, the ED25 with Felis catus [4] and with Felis catus [1] was 0.2 mg/kg throughout. The Delta blood pressure in the data set on Rattus norvegicus [2] is given as -37 mmHg. In addition, the median lethal dose (LD50) in data set [5] was 82.5 mg/kg. Turning to `COc1cc2c(cc1OC)-c1cc(=Nc3c(C)cc(C)cc3C)n(CP(C)(C)=O)c(=O)n1CC2.Cl`, the figures for the ED25 with Felis catus [4] and in the data set with Felis catus [1] were 0.5 mg/kg and 0.1 mg/kg, respectively. In the data set on Rattus norvegicus [2], the Delta blood pressure is -33 mmHg. In addition, the LD50 in data set [5] was found to be 65 mg/kg. For the molecule `COc1cc2c(cc1OC)-c1cc(Nc3c(C)cccc3C(C)C)nc(=O)n1CC2.Cl`, the ED25 in the data set on Felis catus [1] is 2.2 mg/kg. As for `COc1cc2c(cc1OC)-c1cc(=Nc3c(F)cccc3F)n(CP(C)(C)=O)c(=O)n1CC2.Cl`, the ED25 in the data set on Felis catus [1] was 0.4 mg/kg. In the data set on Rattus norvegicus [3], this molecule gave a Delta blood pressure of 0 mmHg. For `CCOc1ccccc1Nc1cc2n(c(=O)n1)CCc1cc(OC)c(OC)cc1-2.Cl` the same measures were 1.2 mg/kg and -27 mmHg.

`CCOc1ccc(Nc2cc3n(c(=O)n2)CCc2cc(OC)c(OC)cc2-3)cc1.Cl`: the ED25 in the data set on Felis catus [1] is 50 mg/kg.

With `COc1cc2c(cc1OC)-c1cc(Nc3c(F)cccc3F)nc(=O)n1CC2`, the ED25 with Felis catus [1] was 3.5 mg/kg. For the same molecule, the Delta blood pressure in the data set on Rattus norvegicus [3] was found to be 0 mmHg. Take `COc1cc2c(cc1OC)-c1cc(=Nc3c(C)cccc3C)n(C)c(=O)n1CC2`: in the data set on Felis catus [1], the ED25 is 3.5 mg/kg.

With `CCN(c1cc2n(c(=O)n1)CCc1cc(OC)c(OC)cc1-2)c1c(C)cc(C)cc1C`, the ED25 is 0.1 mg/kg in the data set on Felis catus [4] and 0.025 mg/kg in the data set on Felis catus [1]. In the data set on Rattus norvegicus [6], this molecule came in with a Delta blood pressure of -13 mmHg. In data set [5], this molecule gave an LD50 of 65 mg/kg. Turning to `COc1cc2c(cc1OC)-c1cc(Nc3ccc(Cl)cc3Cl)nc(=O)n1CC2`, in the data set with Felis catus [1], the ED25 is 1 mg/kg. The Delta blood pressure in the data set with Rattus norvegicus [3] turned out to be 0 mmHg. In the case of `COc1cc2c(cc1OC)-c1cc(Nc3ccc(C)c(C)c3)nc(=O)n1CC2`, the ED25 with Felis catus [1] is 10 mg/kg. As to `COc1cc2c(cc1OC)-c1cc(=Nc3c(C)cc(C)cc3C)n(C(C)C)c(=O)n1CC2`, the ED25 in the data set on Felis catus [1] was 0.1 mg/kg. This molecule displayed a Delta blood pressure in the data set on Rattus norvegicus [7] of -34 mmHg.

Turning to `COc1cc2c(cc1OC)-c1cc(Nc3cc(C)cc(C)c3)nc(=O)n1CC2`, the ED25 with Felis catus [1] was 3 mg/kg. As to `COc1cc2c(cc1OC)-c1cc(=Nc3c(Cl)cc(Cl)cc3Cl)n(C)c(=O)n1CC2`, the ED25 with Felis catus [1] is 3 mg/kg. This molecule showed a Delta blood pressure in the data set on Rattus norvegicus [3] of -21 mmHg. For `COc1cc2c(cc1OC)-c1cc(N(CP(C)(C)=O)c3c(F)cccc3F)nc(=O)n1CC2` the same measures were 2.4 mg/kg and 0 mmHg. For `COc1cc2c(cc1OC)-c1cc(Nc3ccc(O)cc3)nc(=O)n1CC2`, the ED25 with Felis catus [1] is 10 mg/kg. As for `COc1cc2c(cc1OC)-c1cc(Nc3ccc(C)cc3C)nc(=O)n1CC2`, in the data set with Felis catus [1], the ED25 was 1 mg/kg. This molecule also came in with a Delta blood pressure in the data set with Rattus norvegicus [3] of -41 mmHg.

With `COc1cc2c(cc1OC)-c1cc(Nc3ccc(C)c(N)c3)nc(=O)n1CC2`, in the data set with Felis catus [1], the ED25 is 2.4 mg/kg. The same measure, in the same setting: next, `CCc1ccccc1Nc1cc2n(c(=O)n1)CCc1cc(OC)c(OC)cc1-2`: 10 mg/kg; `COc1ccc(OC)c(Nc2cc3n(c(=O)n2)CCc2cc(OC)c(OC)cc2-3)c1`: 50 mg/kg. On to `COc1cc2c(cc1OC)-c1cc(N(c3c(C)cc(C)cc3C)C(C)C)nc(=O)n1CC2`, for which, in the data set with Rattus norvegicus [2], the Delta blood pressure is -37 mmHg. Besides, the ED25 with Felis catus [1] was 0.5 mg/kg. For `COc1cc2c(cc1OC)-c1cc(Nc3ccccc3C(=O)O)nc(=O)n1CC2`, the ED25 in the data set on Felis catus [1] was 50 mg/kg.

Consider `COc1cc2c(cc1OC)-c1cc(Nc3c(Cl)cccc3Cl)nc(=O)n1CC2`, for which, in the data set with Felis catus [1], the ED25 is 2 mg/kg. With `CCCCN(c1cc2n(c(=O)n1)CCc1cc(OC)c(OC)cc1-2)c1c(C)cc(C)cc1C`, in the data set with Felis catus [1], the ED25 was 0.08 mg/kg.

`COc1cc2c(cc1OC)-c1cc(Nc3c(C)cccc3C)nc(=O)n1CC2`: the Delta blood pressure with Rattus norvegicus [2] was -27 mmHg. The ED25 in the data set on Felis catus [1] was 0.1 mg/kg. Take `COc1cc2c(cc1OC)-c1cc(Nc3ccc(Cl)cc3)nc(=O)n1CC2`: in the data set with Felis catus [1], the ED25 is 50 mg/kg. On to `COc1cc2c(cc1OC)-c1cc(N(C(C)=O)c3c(C)cc(C)cc3C)nc(=O)n1CC2`, for which the ED25 in the data set with Felis catus [4] and with Felis catus [1] was 0.25 mg/kg throughout. The LD50 in data set [5] was 825 mg/kg. Moreover, in the data set on Rattus norvegicus [7], the Delta blood pressure is recorded as -24 mmHg. On to `COc1cc2c(cc1OC)-c1cc(=Nc3c(F)cccc3F)n(C)c(=O)n1CC2`, for which, in the data set with Felis catus [1], the ED25 is 0.5 mg/kg. In addition, the Delta blood pressure with Rattus norvegicus [7] came out at 0 mmHg. `COc1cc2c(cc1OC)-c1cc(Nc3cccc(C(F)(F)F)c3)nc(=O)n1CC2`: the ED25 in the data set on Felis catus [1] is 2 mg/kg. In turn, `N/N=c1\[nH][nH]/c(=N\N)c2ccccc12` [DIHYDRALAZINE] displayed a Delta blood pressure in the data set on Rattus norvegicus [2] of -60 mmHg. Further, the ED25 in the data set with Felis catus [1] was 1 mg/kg.

Molecule `Nc1cc(N2CCCCC2)nc(N)[n+]1[O-]` [MINOXIDIL] yielded a Delta blood pressure in the data set on Rattus norvegicus [2] of -51.2 mmHg. For the same molecule, in the data set on Felis catus [1], the ED25 is 1.2 mg/kg.
